Activity calls are given as the source filed them. No cut-off for these calls is given here.
Legend:
[1] = Inhibition of chymotrypsin-like activity of human erythrocyte 20S proteasome
In short: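 Isolated 20S proteasome purified from human erythrocytes was tested in a fluorimetric kinetic assay of chymotrypsin-like activity. Potency is reported as IC50.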

[2] = Inhibition of chymotrypsin-like activity of human 20S proteasome in Molt4 cells; format: cell-based; conditions: molt-4
In short: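 Intact human leukemia Molt-4 cells were given the cell-permeable fluorogenic chymotrypsin-like substrate MeOSuc-FLF-AFC, so the read-out also reflects inhibitor cell permeability. Potency is reported as EC50.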

[3] = Inhibition of bovine alpha chymotrypsin; parameters: species or system Bos taurus
A2780 = experiment: Cytotoxicity against human A2780 cells; format: functional, cell-based
In short: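 Antiproliferative activity was measured in A2780 ovarian carcinoma cells with a standard colorimetric assay of cell proliferation and viability. Results are expressed as IC50.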

[4] = target: Cathepsin G (Homo sapiens) (UniProt P08311); experiment: Inhibition of human cathepsin G at 10 uM
Caspase-1 (Homo sapiens) = Caspase-1 (Homo sapiens) (UniProt P29466); experiment: Inhibition of human caspase 1 at 10 uM
[5] = target: Stromelysin-1 (Homo sapiens) (UniProt P08254); experiment: Inhibition of human MMP3 at 10 uM
[6] = target: Matrilysin (Homo sapiens) (UniProt P09237); experiment: Inhibition of human MMP7 at 10 uM
[7] = Metabolic stability in rat liver microsomes; format: ADME, Microsome
[8] = target: Disintegrin and metalloproteinase domain-containing protein 17 (Homo sapiens) (UniProt P78536); experiment: Inhibition of human TACE at 10 uM
Cathepsin G = Cathepsin G (Homo sapiens, UniProt P08311); experiment: Inhibition of human cathepsin G
[9] = AUC (0 to infinity) in CD1 mouse at 0.8 mg/kg, iv; format: ADME, organism-based; parameters: time infinity, dose 0.8 mg/kg, route intravenous; conditions: plasma
In short: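 CD-1 mice received a single dose by the iv or oral route. AUC from 0 to infinity was reported with terminal half-life, Vss, clearance and absolute oral bioavailability.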

[10] = Half life in CD1 mouse at 0.8 mg/kg, iv; format: ADME, organism-based; parameters: dose 0.8 mg/kg, route intravenous; conditions: in vivo
In short: (§1)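 Female Sprague–Dawley rats and CD-1 mice each received a single iv or oral (po) dose. Terminal half-life and systemic clearance were estimated from plasma exposure over time, alongside AUC0→∞, Vss and absolute oral bioavailability.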

Homo sapiens [11] = species: Homo sapiens; experiment: Inhibition of human tryptase at 10 uM
[12] = Metabolic stability in dog liver microsomes; format: ADME, Canis lupus familiaris, Microsome
[13] = target: Coagulation factor X (Homo sapiens) (UniProt P00742); experiment: Inhibition of human factor 10a at 10 uM
[14] = target: Neprilysin (Homo sapiens) (UniProt P08473); experiment: Inhibition of human NEP at 10 uM
[15] = Inhibition of human chymotrypsin
In short: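 Cross-reactivity was tested against human pancreas α-chymotrypsin using a fluorogenic specific substrate. Results are expressed as IC50.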

[16] = Metabolic stability in human liver microsomes; format: ADME, Microsome
Caspase-8 (Homo sapiens) = Caspase-8 (Homo sapiens) (UniProt Q14790); experiment: Inhibition of human caspase 8 at 10 uM
[17] = AUC (0 to infinity) in CD1 mouse at 4 mg/kg, po; format: ADME, organism-based; parameters: time infinity, dose 4 mg/kg, route oral; conditions: plasma
[18] = Inhibition of bacterial prolyl oligopeptidase at 10 uM
[19] = target: Protease (Human immunodeficiency virus 1) (UniProt Q9YQ12); experiment: Inhibition of HIV1 protease at 10 uM
Sus scrofa [20] = species: Sus scrofa; experiment: Inhibition of pig pancreatic elastase 1 at 10 uM
Sus scrofa [21] = species: Sus scrofa; experiment: Inhibition of pig pepsin at 10 uM
[22] = target: Procathepsin L (Homo sapiens) (UniProt P07711); experiment: Inhibition of human cathepsin L at 10 uM
[23] = Metabolic stability in mouse liver microsomes; format: ADME, Microsome
[24] = target: 72 kDa type IV collagenase (Homo sapiens) (UniProt P08253); experiment: Inhibition of human MMP2 at 10 uM
[25] = target: Dipeptidyl peptidase 1 (Bos taurus) (UniProt Q3ZCJ8); experiment: Inhibition of bovine cathepsin C at 10 uM
Caspase-9 (Homo sapiens) = Caspase-9 (Homo sapiens) (UniProt P55211); experiment: Inhibition of human caspase 9 at 10 uM
Caspase-2 (Homo sapiens) = Caspase-2 (Homo sapiens) (UniProt P42575); experiment: Inhibition of human caspase 2 at 10 uM
[26] = target: Interstitial collagenase (Homo sapiens) (UniProt P03956); experiment: Inhibition of human MMP1 at 10 uM
[27] = target: Plasma kallikrein (Homo sapiens) (UniProt P03952); experiment: Inhibition of human plasma kallikrein at 10 uM
Caspase-3 (Homo sapiens) = Caspase-3 (Homo sapiens) (UniProt P42574); experiment: Inhibition of human caspase 3 at 10 uM
[28] = Protein binding in mouse plasma; format: ADME, cell-free; conditions: read-out: PPB (converted)
Mus musculus = experiment: Inhibition of 20S proteasome beta5beta1 subunit binding in human RPMI 8226 cells xenografted mouse; format: functional, organism-based
[29] = Half life in CD1 mouse at 4 mg/kg, po; format: ADME, organism-based; parameters: dose 4 mg/kg, route oral; conditions: in vivo; in short: as §1
[30] = target: Cathepsin E (Homo sapiens) (UniProt P14091); experiment: Inhibition of human cathepsin E at 10 uM
[31] = target: Cathepsin Z (Homo sapiens) (UniProt Q9UBR2); experiment: Inhibition of human cathepsin Z at 10 uM
[32] = target: Dipeptidyl peptidase 4 (Homo sapiens) (UniProt P27487); experiment: Inhibition of human DPP4 at 10 uM
[33] = target: Plasminogen (Homo sapiens) (UniProt P00747); experiment: Inhibition of human plasmin at 10 uM
[34] = Volume of distribution at steady state in CD1 mouse at 0.8 mg/kg, iv; format: ADME, organism-based; parameters: dose 0.8 mg/kg, route intravenous; conditions: in vivo, read-out: Vdss
In short: (§2)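 Single-dose pharmacokinetics after iv or oral administration in female Sprague–Dawley rats and in CD-1 mice; plasma exposure (AUC0–∞) used to derive steady-state volume of distribution, clearance, terminal half-life and absolute oral bioavailability.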

[35] = target: Tissue-type plasminogen activator (Homo sapiens) (UniProt P00750); experiment: Inhibition of human TPA at 10 uM
[36] = Oral bioavailability in CD1 mouse at 4 mg/kg; format: ADME, organism-based; conditions: in vivo; in short: as §2
Homo sapiens [37] = species: Homo sapiens; experiment: Inhibition of human chymotrypsin at 10 uM
[38] = target: Calpain-1 catalytic subunit (Homo sapiens) (UniProt P07384); experiment: Inhibition of human calpain 1 at 10 uM
Caspase-7 (Homo sapiens) = Caspase-7 (Homo sapiens) (UniProt P55210); experiment: Inhibition of human caspase 7 at 10 uM
[39] = target: Cathepsin S (Homo sapiens) (UniProt P25774); experiment: Inhibition of human cathepsin S at 10 uM
Renin (Homo sapiens) = Renin (Homo sapiens) (UniProt P00797); experiment: Inhibition of human renin at 10 uM
[40] = Protein binding in rat plasma; format: ADME, cell-free; conditions: read-out: PPB (converted)
[41] = target: Prothrombin (Homo sapiens) (UniProt P00734); experiment: Inhibition of human thrombin at 10 uM
[42] = Protein binding in dog plasma; format: ADME, cell-free, Canis lupus familiaris; conditions: read-out: PPB (converted)
[43] = target: Cathepsin D (Homo sapiens) (UniProt P07339); experiment: Inhibition of human cathepsin D at 10 uM
[44] = target: Pro-cathepsin H (Homo sapiens) (UniProt P09668); experiment: Inhibition of human cathepsin H at 10 uM
[45] = target: Neutrophil collagenase (Homo sapiens) (UniProt P22894); experiment: Inhibition of human MMP8 at 10 uM
Chymase (Homo sapiens) = Chymase (Homo sapiens) (UniProt P23946); experiment: Inhibition of human chymase at 10 uM
[46] = target: Endothelin-converting enzyme 1 (Homo sapiens) (UniProt P42892); experiment: Inhibition of human ECE1 at 10 uM
[47] = target: Neutrophil elastase (Homo sapiens) (UniProt P08246); experiment: Inhibition of human neutrophil elastase 2 at 10 uM
[48] = target: Coagulation factor VII (Homo sapiens) (UniProt P08709); experiment: Inhibition of human factor 7a at 10 uM
[49] = Clearance in CD1 mouse at 0.8 mg/kg, iv; format: ADME, organism-based; parameters: dose 0.8 mg/kg, route intravenous; conditions: in vivo; in short: as §1
Chymase = Chymase (Homo sapiens, UniProt P23946); experiment: Inhibition of human chymase
[50] = target: Macrophage metalloelastase (Homo sapiens) (UniProt P39900); experiment: Inhibition of human MMP12 at 10 uM
Trypsin (Homo sapiens) = Trypsin (Homo sapiens) (UniProt P07477+P07478+P35030); experiment: Inhibition of human trypsin at 10 uM; format: protein assay

Chain of Dipeptidyl peptidase 1 (Bos taurus) (Q3ZCJ8 25-134 limits assumed): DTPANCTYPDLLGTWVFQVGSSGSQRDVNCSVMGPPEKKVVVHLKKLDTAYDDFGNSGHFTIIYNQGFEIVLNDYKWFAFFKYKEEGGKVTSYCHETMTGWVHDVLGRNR
Chain of Dipeptidyl peptidase 1 (Bos taurus) (Q3ZCJ8 231-394 limits assumed): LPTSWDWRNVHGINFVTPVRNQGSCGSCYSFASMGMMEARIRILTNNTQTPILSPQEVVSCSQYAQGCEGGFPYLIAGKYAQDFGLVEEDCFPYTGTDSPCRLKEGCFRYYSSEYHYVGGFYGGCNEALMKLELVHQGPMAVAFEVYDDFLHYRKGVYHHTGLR
Chain of Dipeptidyl peptidase 1 (Bos taurus) (Q3ZCJ8 395-463 limits assumed): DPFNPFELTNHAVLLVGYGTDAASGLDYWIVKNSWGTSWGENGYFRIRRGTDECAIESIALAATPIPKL
Chain of Neprilysin (Homo sapiens) (P08473 whole entry): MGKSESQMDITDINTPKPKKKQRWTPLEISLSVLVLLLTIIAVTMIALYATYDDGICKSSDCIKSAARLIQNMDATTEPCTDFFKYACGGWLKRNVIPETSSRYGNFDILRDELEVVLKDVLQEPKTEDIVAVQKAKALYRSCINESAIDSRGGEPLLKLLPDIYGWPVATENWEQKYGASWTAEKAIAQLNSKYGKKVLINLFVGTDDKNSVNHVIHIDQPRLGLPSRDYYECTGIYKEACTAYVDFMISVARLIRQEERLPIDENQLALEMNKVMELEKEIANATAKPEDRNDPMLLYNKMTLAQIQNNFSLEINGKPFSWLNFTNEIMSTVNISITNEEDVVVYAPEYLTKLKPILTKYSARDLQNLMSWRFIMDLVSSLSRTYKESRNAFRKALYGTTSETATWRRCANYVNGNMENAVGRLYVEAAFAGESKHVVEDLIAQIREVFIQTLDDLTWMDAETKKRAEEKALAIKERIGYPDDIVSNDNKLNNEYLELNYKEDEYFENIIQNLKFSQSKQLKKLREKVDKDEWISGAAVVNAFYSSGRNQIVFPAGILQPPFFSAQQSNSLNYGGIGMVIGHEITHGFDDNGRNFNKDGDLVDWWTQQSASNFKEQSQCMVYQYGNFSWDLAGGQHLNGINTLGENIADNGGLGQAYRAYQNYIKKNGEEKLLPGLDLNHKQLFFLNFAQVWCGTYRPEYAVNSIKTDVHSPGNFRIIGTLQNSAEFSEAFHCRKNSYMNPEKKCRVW
Chain of Caspase-8 (Homo sapiens) (Q14790 217-374 limits assumed): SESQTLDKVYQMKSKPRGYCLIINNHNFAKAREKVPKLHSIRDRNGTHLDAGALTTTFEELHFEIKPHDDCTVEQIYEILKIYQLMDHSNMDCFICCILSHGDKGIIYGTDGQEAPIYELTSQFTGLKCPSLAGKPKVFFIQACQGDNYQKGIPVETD
Chain of Caspase-8 (Homo sapiens) (Q14790 385-479 limits assumed): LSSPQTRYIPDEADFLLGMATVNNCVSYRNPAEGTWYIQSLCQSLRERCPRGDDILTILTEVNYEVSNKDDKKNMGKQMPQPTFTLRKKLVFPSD
Chain of Coagulation factor X (Homo sapiens) (P00742 41-179 limits assumed): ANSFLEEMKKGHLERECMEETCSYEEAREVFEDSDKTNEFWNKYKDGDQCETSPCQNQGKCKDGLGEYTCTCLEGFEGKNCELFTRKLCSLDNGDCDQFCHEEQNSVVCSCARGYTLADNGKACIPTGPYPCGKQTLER
Chain of Coagulation factor X (Homo sapiens) (P00742 235-488 limits assumed): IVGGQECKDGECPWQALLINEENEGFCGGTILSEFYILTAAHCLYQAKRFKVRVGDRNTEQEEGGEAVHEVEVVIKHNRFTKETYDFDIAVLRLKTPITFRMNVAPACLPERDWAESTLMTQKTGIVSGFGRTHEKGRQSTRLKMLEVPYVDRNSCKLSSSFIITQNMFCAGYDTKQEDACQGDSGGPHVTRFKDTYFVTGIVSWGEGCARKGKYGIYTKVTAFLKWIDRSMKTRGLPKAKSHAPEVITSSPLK
Chain of Interstitial collagenase (Homo sapiens) (P03956 whole entry): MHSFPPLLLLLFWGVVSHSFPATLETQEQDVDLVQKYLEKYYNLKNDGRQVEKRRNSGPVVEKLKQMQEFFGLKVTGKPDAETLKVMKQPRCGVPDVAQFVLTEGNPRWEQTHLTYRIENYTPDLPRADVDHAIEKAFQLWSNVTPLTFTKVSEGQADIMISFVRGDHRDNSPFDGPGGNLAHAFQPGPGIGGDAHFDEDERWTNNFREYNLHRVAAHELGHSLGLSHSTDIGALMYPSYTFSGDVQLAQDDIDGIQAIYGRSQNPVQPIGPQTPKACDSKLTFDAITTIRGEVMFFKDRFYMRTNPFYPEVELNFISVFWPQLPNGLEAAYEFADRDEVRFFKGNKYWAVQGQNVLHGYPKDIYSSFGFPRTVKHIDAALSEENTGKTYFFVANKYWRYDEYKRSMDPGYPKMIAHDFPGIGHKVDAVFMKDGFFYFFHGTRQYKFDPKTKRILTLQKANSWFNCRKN
Chain of Tissue-type plasminogen activator (Homo sapiens) (P00750 36-562 limits assumed): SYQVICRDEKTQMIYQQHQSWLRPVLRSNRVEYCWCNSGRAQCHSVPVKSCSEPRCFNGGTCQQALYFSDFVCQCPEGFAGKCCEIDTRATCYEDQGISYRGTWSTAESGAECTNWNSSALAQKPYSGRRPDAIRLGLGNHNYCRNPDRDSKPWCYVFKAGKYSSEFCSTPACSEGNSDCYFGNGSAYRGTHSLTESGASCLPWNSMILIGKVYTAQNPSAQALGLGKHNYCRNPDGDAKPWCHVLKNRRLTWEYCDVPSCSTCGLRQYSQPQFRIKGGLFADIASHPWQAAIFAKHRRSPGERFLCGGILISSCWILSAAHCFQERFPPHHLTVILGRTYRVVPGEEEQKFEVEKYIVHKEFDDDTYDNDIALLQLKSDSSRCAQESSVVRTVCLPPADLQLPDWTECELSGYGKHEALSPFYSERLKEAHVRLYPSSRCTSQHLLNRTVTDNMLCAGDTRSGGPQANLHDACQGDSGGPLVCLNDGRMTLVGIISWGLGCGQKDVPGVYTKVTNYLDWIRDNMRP
Chain of Caspase-7 (Homo sapiens) (P55210 24-198 limits assumed): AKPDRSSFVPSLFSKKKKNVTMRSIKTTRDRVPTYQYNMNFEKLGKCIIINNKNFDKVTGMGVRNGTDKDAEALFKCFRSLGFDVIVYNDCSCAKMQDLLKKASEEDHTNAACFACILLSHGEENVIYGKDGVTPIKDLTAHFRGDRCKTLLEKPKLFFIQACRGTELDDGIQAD
Chain of Caspase-7 (Homo sapiens) (P55210 207-303 limits assumed): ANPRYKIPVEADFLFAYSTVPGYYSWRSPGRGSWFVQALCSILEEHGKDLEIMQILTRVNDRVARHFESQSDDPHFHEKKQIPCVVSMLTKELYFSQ
Chain of Caspase-9 (Homo sapiens) (P55211 1-315 limits assumed): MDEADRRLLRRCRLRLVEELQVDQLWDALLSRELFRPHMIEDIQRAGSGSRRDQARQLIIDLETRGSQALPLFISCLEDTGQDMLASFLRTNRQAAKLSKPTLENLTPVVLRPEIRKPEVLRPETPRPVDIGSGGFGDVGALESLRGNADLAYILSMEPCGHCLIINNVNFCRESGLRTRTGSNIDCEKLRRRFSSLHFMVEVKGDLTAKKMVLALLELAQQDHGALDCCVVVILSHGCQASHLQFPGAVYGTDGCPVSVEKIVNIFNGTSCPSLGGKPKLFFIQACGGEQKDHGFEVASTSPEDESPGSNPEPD
Chain of Caspase-9 (Homo sapiens) (P55211 331-416 limits assumed): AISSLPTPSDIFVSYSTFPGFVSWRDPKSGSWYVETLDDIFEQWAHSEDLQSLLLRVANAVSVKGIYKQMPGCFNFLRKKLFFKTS
Chain of Coagulation factor VII (Homo sapiens) (P08709 61-212 limits assumed): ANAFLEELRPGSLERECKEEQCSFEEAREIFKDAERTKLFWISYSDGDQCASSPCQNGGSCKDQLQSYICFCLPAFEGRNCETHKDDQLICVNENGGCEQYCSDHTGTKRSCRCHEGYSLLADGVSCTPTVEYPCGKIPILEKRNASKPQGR
Chain of Coagulation factor VII (Homo sapiens) (P08709 213-466 limits assumed): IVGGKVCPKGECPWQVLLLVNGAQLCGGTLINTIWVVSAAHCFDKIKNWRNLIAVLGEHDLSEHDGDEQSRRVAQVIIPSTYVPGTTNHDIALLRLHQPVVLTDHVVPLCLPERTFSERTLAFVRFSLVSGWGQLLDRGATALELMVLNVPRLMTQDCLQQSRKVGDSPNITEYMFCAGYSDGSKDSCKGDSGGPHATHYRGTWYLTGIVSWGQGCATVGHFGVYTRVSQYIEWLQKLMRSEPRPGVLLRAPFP
Chain of Protease (Human immunodeficiency virus 1) (Q9YQ12 as listed by the source): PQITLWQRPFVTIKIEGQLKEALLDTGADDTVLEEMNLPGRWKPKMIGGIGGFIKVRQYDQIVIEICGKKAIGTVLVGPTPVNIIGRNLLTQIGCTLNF
Chain of Cathepsin Z (Homo sapiens) (Q9UBR2 whole entry): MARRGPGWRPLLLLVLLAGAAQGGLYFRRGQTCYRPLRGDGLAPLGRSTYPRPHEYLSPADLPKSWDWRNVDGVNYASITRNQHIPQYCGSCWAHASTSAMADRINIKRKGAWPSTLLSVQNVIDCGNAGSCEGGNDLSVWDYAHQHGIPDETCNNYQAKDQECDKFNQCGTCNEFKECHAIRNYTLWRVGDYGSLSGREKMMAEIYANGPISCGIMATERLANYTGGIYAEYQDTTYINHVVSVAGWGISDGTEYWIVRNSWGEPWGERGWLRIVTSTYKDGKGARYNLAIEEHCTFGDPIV
Chain of Cathepsin S (Homo sapiens) (P25774 115-331 limits assumed): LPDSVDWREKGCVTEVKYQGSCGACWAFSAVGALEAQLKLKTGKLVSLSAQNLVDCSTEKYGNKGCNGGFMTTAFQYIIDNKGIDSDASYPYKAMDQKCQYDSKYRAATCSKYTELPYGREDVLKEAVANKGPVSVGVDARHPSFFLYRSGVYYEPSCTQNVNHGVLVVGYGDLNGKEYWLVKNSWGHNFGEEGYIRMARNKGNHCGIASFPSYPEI
Chain of Chymase (Homo sapiens) (P23946 whole entry): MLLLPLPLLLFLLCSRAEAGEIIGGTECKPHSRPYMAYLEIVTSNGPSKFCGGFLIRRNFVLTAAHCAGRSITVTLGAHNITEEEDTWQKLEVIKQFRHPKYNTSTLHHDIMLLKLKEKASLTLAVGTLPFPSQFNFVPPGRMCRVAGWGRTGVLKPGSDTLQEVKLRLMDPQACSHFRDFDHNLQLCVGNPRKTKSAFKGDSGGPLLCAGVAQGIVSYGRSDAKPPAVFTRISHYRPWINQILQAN

CC(C)C[C@H](NC(=O)[C@@H](NC(=O)c1cnccn1)[C@@H](C)O)B(O)O
IC50 [1]: 42 nM
EC50 [2]: 1350 nM

CC(C)C[C@H](NC(=O)[C@@H](NC(=O)c1ccc2ccccc2n1)[C@@H](C)O)B(O)O
IC50 [1]: 6.8 nM
IC50 [3]: 1300 nM
EC50 [2]: 32 nM
IC50 (A2780): 20.9 nM

CC(C)C[C@H](NC(=O)[C@@H](NC(=O)c1ccc(-c2ccccc2)cc1)[C@@H](C)O)B(O)O
IC50 [1]: 0.9 nM
IC50 [3]: 600 nM
EC50 [2]: 21 nM
IC50 (A2780): 4.9 nM

CC(C)C[C@H](NC(=O)[C@H](Cc1ccccc1)NC(=O)c1cnccn1)B(O)O [BORTEZOMIB]
IC50 [1]: 3.8 nM
inhibition [4]: 96%
inhibition (Caspase-1 (Homo sapiens)): 0%
inhibition [5]: -1%
inhibition [6]: -6%
half-life [7]: 16 min
inhibition [8]: 2%
IC50 (Cathepsin G): 520 nM
AUC(0-inf) [9]: 927 ng·h/mL
half-life [10]: 98 h
inhibition (Homo sapiens [11]): 0%
half-life [12]: > 40 min
inhibition [13]: 4%
inhibition [14]: 9%
IC50 [15]: 1220 nM
half-life [16]: 37 min
inhibition (Caspase-8 (Homo sapiens)): -4%
AUC(0-inf) [17]: 499 ng·h/mL
inhibition [18]: 9%
inhibition [19]: -2%
inhibition (Sus scrofa [20]): -1%
inhibition (Sus scrofa [21]): 8%
inhibition [22]: 50%
half-life [23]: 21 min
inhibition [24]: -1%
inhibition [25]: 5%
inhibition (Caspase-9 (Homo sapiens)): 0%
inhibition (Caspase-2 (Homo sapiens)): 1%
inhibition [26]: 6%
inhibition [27]: 6%
inhibition (Caspase-3 (Homo sapiens)): 2%
fraction unbound [28]: 0.049
Activity (Mus musculus): inactive
IC50 [3]: 500 nM
half-life [29]: 70 h
inhibition [30]: -3%
inhibition [31]: 27%
EC50 [2]: 21 nM
inhibition [32]: 1%
inhibition [33]: 22%
Vd [34]: 102 L/kg
inhibition [35]: 1%
bioavailability [36]: 11%
inhibition (Homo sapiens [37]): 86%
inhibition [38]: 0%
inhibition (Caspase-7 (Homo sapiens)): 1%
inhibition [39]: 48%
inhibition (Renin (Homo sapiens)): -1%
fraction unbound [40]: 0.069
inhibition [41]: 2%
fraction unbound [42]: 0.058
inhibition [43]: -1%
inhibition [44]: 8%
inhibition [45]: 3%
inhibition (Chymase (Homo sapiens)): 95%
inhibition [46]: 26%
IC50 (A2780): 1.7 nM
inhibition [47]: 27%
inhibition [48]: 4%
clearance [49]: 14.3 mL/min/kg
IC50 (Chymase): 1190 nM
inhibition [50]: -7%
inhibition (Trypsin (Homo sapiens)): -1%

CC(C)C[C@H](NC(=O)[C@@H](NC(=O)c1csc(-c2ccccc2)n1)[C@@H](C)O)B(O)O
IC50 [1]: 4.6 nM
IC50 [3]: 590 nM
EC50 [2]: 16 nM
IC50 (A2780): 28 nM

CC(C)C[C@H](NC(=O)[C@@H](NC(=O)c1cnc(-c2ccccc2)cn1)[C@@H](C)O)B(O)O
IC50 [1]: 1.8 nM
IC50 [3]: 270 nM
EC50 [2]: 21 nM
IC50 (A2780): 8.2 nM

CC(C)C[C@H](NC(=O)[C@@H](NC(=O)c1ncccc1-c1ccccc1)[C@@H](C)O)B(O)O
IC50 [1]: 8.8 nM
IC50 [3]: 460 nM
EC50 [2]: 13000 nM

CC(C)C[C@H](NC(=O)[C@@H](NC(=O)c1ccc2ccccc2c1)[C@@H](C)O)B(O)O
IC50 [1]: 1.6 nM
IC50 [3]: 500 nM
EC50 [2]: 27 nM
IC50 (A2780): 5.3 nM

CC(C)C[C@H](NC(=O)[C@@H](NC(=O)c1cc(-c2ccccc2)ccn1)[C@@H](C)O)B(O)O
IC50 [1]: 2 nM
IC50 [3]: 290 nM
EC50 [2]: 18.6 nM
IC50 (A2780): 5.1 nM

CC(C)C[C@H](NC(=O)[C@@H](NC(=O)c1cncc(-c2ccccc2)n1)[C@@H](C)O)B(O)O
IC50 [1]: 2.3 nM
IC50 [3]: 280 nM
EC50 [2]: 27 nM
IC50 (A2780): 9.8 nM

CC(C)C[C@H](NC(=O)[C@@H](NC(=O)c1cccc(-c2ccccc2)c1)[C@@H](C)O)B(O)O
IC50 [1]: 0.8 nM
IC50 [3]: 900 nM
EC50 [2]: 16.9 nM
IC50 (A2780): 4.8 nM
